Results from ChEMBL document CHEMBL1129303, “Potent human immunodeficiency virus type 1 protease inhibitors that utilize noncoded D-amino acids as P2/P3 ligands” (J Med Chem, 1996).
pIC50: −log10 of the molar value. Values joined by “and” are separate entries in the source; they are usually repeats but may differ in a detail not shown here. Equal entries are not always repeated.

What was measured:
[1] = system: MT2; assay: Antiviral activity against MT-2 cells; format: functional, cell-based; conditions: Homo sapiens
[2] = target: Human immunodeficiency virus type 1 protease (Human immunodeficiency virus 1, UniProt Q72874); assay: Inhibitory activity against HIV-1 protease
[3] = system: CCRF-CEM; assay: Antiviral activity against CEM cells; format: functional, cell-based; conditions: Homo sapiens
[4] = Maximum plasma concentration in rat upon oral administration of 40 mg/kg; format: ADME, organism-based; design: dose 40 mg/kg, route oral
How it was run: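 Fasted (16-18 h) Harlan Sprague-Dawley rats, jugular cannula implanted ≥48 h earlier, gavaged 40 mg/kg in acacia/Tween emulsion, n=2. Plasma from 0-4 h blood draws diluted 1:49 and assayed by HIV protease cleavage of FITC-labelled peptide (5 h, 37 °C, MES pH 5.5) with HPLC quantitation. Inhibitory activity read against a standard curve of parent compound; Cmax is the peak.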

[5] = system: CCRF-CEM; assay: In vitro inhibitory activity against replication of HIV type-1 virus in CEM cells; format: functional, cell-based; conditions: Homo sapiens

Compound: CC(C)(C)NC(=O)c1ccccc1C[C@@H](O)[C@H](Cc1ccccc1)NC(=O)[C@H](CSc1ccc2ccccc2n1)NS(C)(=O)=O
- pIC50 [1]: 5.19
- pIC50 [2]: 7.22
- pIC50 [3]: 5.27

Compound: CC(C)(C)NC(=O)c1ccccc1C[C@@H](O)[C@H](Cc1ccccc1)NC(=O)[C@H](CSc1ccccc1)NS(C)(=O)=O
- pIC50 [1]: 5.56
- pIC50 [2]: 7.36
- pIC50 [3]: 5.36

Compound: CC(C)(C)NC(=O)c1ccccc1C[C@@H](O)[C@H](Cc1ccccc1)NC(=O)[C@@H](N)CC(=O)OCc1ccccc1
- pIC50 [2]: < 6.00

Compound: CC(=O)N[C@@H](CSc1ccccc1)C(=O)N[C@@H](Cc1ccccc1)[C@H](O)Cc1ccccc1C(=O)NC(C)(C)C
- pIC50 [1]: 4.95
- pIC50 [2]: 6.66
- pIC50 [3]: 5.27

Compound: CC(C)(C)NC(=O)c1ccccc1C[C@@H](O)[C@H](Cc1ccccc1)NC(=O)[C@H](CSc1ccc2ccccc2c1)NS(C)(=O)=O
- pIC50 [1]: 6.10
- pIC50 [2]: 8.74
- pIC50 [3]: 6.28

Compound: CC(C)(C)NC(=O)c1ccccc1C[C@@H](O)[C@H](Cc1ccccc1)NC(=O)[C@H](C[S+]([O-])c1cccc2ccccc12)NS(C)(=O)=O (stereo partly drawn)
- pIC50 [1]: 8.22
- pIC50 [2]: 9.35
- Cmax [4]: < 250 ng/mL
- pIC50 [3]: > 9.30
- pIC50 [5]: 9.10

Compound: CC(C)(C)NC(=O)c1ccccc1C[C@@H](O)[C@H](Cc1ccccc1)NC(=O)[C@H](C[S+]([O-])c1ccccc1)NS(C)(=O)=O (stereo partly drawn)
- pIC50 [1]: 6.30
- pIC50 [2]: 8.72
- pIC50 [3]: 7.00

Compound: CCCC(=O)N[C@@H](CC(=O)OCc1ccccc1)C(=O)N[C@@H](Cc1ccccc1)[C@H](O)Cc1ccccc1C(=O)NC(C)(C)C
- pIC50 [1]: 4.62
- pIC50 [2]: 6.49
- pIC50 [3]: 5.06

Compound: CC(C)(C)NC(=O)c1ccccc1C[C@@H](O)[C@H](Cc1ccccc1)NC(=O)[C@H](CS(=O)(=O)c1cccc2ccccc12)NS(C)(=O)=O
- pIC50 [1]: 8.06
- pIC50 [2]: 9.36
- pIC50 [3]: > 9.30
- pIC50 [5]: 7.31

Compound: COc1ccc(SC[C@H](NS(C)(=O)=O)C(=O)N[C@@H](Cc2ccccc2)[C@H](O)Cc2ccccc2C(=O)NC(C)(C)C)cc1
- pIC50 [1]: 5.72
- pIC50 [2]: 7.80
- pIC50 [3]: 5.74

Compound: CC(C)(C)NC(=O)c1ccccc1C[C@@H](O)[C@H](Cc1ccccc1)NC(=O)[C@H](C[S+]([O-])c1ccc(F)cc1)NS(C)(=O)=O (stereo partly drawn)
- pIC50 [1]: 6.05
- pIC50 [2]: 9.42
- Cmax [4]: 2200 ng/mL
- pIC50 [3]: 6.78

Compound: CC(C)(C)NC(=O)c1ccccc1C[C@@H](O)[C@H](Cc1ccccc1)NC(=O)[C@H](CSc1ccccn1)NS(C)(=O)=O
- pIC50 [2]: 6.04

Compound: CC(C)(C)NC(=O)c1ccccc1C[C@@H](O)[C@H](Cc1ccccc1)NC(=O)[C@H](CSc1ccc(F)cc1)NS(C)(=O)=O
- pIC50 [1]: 5.54
- pIC50 [2]: 8.36
- pIC50 [3]: 5.67

Compound: CC(C)(C)NC(=O)c1ccccc1C[C@@H](O)[C@H](Cc1ccccc1)NC(=O)[C@H](CS(=O)(=O)c1ccc2ccccc2n1)NS(C)(=O)=O
- pIC50 [1]: 8.30
- pIC50 [2]: 9.52
- Cmax [4]: < 100 ng/mL
- pIC50 [3]: > 9.30
- pIC50 [5]: 7.92

Compound: COc1ccc(S(=O)(=O)C[C@H](NS(C)(=O)=O)C(=O)N[C@@H](Cc2ccccc2)[C@H](O)Cc2ccccc2C(=O)NC(C)(C)C)cc1
- pIC50 [1]: 6.82
- pIC50 [2]: 8.62
- Cmax [4]: < 300 ng/mL
- pIC50 [3]: 7.27
- pIC50 [5]: 6.97

Compound: CCC(=O)N[C@@H](CC(=O)OCc1ccccc1)C(=O)N[C@@H](Cc1ccccc1)[C@H](O)Cc1ccccc1C(=O)NC(C)(C)C
- pIC50 [1]: 5.01
- pIC50 [2]: 7.14
- pIC50 [3]: 5.28

Compound: CC(C)(C)NC(=O)c1ccccc1C[C@@H](O)[C@H](Cc1ccccc1)NC(=O)[C@H](CS(=O)(=O)c1ccccc1)NS(C)(=O)=O
- pIC50 [1]: 6.75
- pIC50 [2]: 8.24
- Cmax [4]: < 300 ng/mL
- pIC50 [3]: 7.14
- pIC50 [5]: 7.08

Compound: CC(=O)N[C@@H](C[S+]([O-])c1ccc2ccccc2n1)C(=O)N[C@@H](Cc1ccccc1)[C@H](O)Cc1ccccc1C(=O)NC(C)(C)C (stereo partly drawn)
- pIC50 [1]: 6.74
- pIC50 [2]: 9.60
- pIC50 [3]: 7.14

Compound: CC(C)(C)NC(=O)c1ccccc1C[C@@H](O)[C@H](Cc1ccccc1)NC(=O)[C@H](C[S+]([O-])c1ccc2ccccc2c1)NS(C)(=O)=O (stereo partly drawn)
- pIC50 [1]: 8.37
- pIC50 [2]: 8.46
- Cmax [4]: 330 ng/mL
- pIC50 [3]: > 9.30
- pIC50 [5]: 8.17

Compound: CC(C)(C)NC(=O)c1ccccc1C[C@@H](O)[C@H](Cc1ccccc1)NC(=O)[C@H](CS(=O)(=O)Cc1ccccc1)NS(C)(=O)=O
- pIC50 [1]: 6.14
- pIC50 [2]: 7.71
- pIC50 [3]: 6.10

Compound: CC(C)(C)NC(=O)c1ccccc1C[C@@H](O)[C@H](Cc1ccccc1)NC(=O)[C@H](CS(=O)(=O)c1ccccn1)NS(C)(=O)=O
- pIC50 [2]: 7.66

Compound: CC(C)(C)NC(=O)c1ccccc1C[C@@H](O)[C@H](Cc1ccccc1)NC(=O)[C@H](C[S+]([O-])c1ccccn1)NS(C)(=O)=O (stereo partly drawn)
- pIC50 [1]: 6.11
- pIC50 [2]: 7.71 and 8.10
- Cmax [4]: < 200 ng/mL
- pIC50 [3]: 6.48
- pIC50 [5]: 6.32

Compound: CC(C)(C)NC(=O)c1ccccc1C[C@@H](O)[C@H](Cc1ccccc1)NC(=O)[C@H](CS(=O)(=O)c1ccc(Cl)cc1)NS(C)(=O)=O
- pIC50 [1]: 7.62
- pIC50 [2]: 9.47
- Cmax [4]: < 300 ng/mL
- pIC50 [3]: 6.86
- pIC50 [5]: 7.80

Compound: CC(C)(C)NC(=O)c1ccccc1C[C@@H](O)[C@H](Cc1ccccc1)NC(=O)[C@H](CS(=O)(=O)c1ccc(C(F)(F)F)cc1)NS(C)(=O)=O
- pIC50 [1]: 6.35
- pIC50 [2]: 8.70
- Cmax [4]: < 300 ng/mL
- pIC50 [3]: 6.69
- pIC50 [5]: 6.19

Compound: CC(=O)N[C@@H](CS(=O)(=O)c1ccc2ccccc2n1)C(=O)N[C@@H](Cc1ccccc1)[C@H](O)Cc1ccccc1C(=O)NC(C)(C)C
- pIC50 [2]: 9.55
- pIC50 [5]: 7.23

Compound: CC(C)(C)NC(=O)c1ccccc1C[C@@H](O)[C@H](Cc1ccccc1)NC(=O)C(CS(=O)(=O)c1ccc2ccccc2n1)NS(C)(=O)=O (stereo partly drawn)
- pIC50 [1]: 5.52
- pIC50 [2]: 8.55
- pIC50 [3]: 5.69
- pIC50 [5]: 5.24

Compound: Cn1nnnc1SC[C@H](NS(C)(=O)=O)C(=O)N[C@@H](Cc1ccccc1)[C@H](O)Cc1ccccc1C(=O)NC(C)(C)C
- pIC50 [1]: 5.03
- pIC50 [2]: 7.76
- pIC50 [3]: 5.18

Compound: CC(=O)N[C@@H](CS(=O)(=O)c1ccccc1)C(=O)N[C@@H](Cc1ccccc1)[C@H](O)Cc1ccccc1C(=O)NC(C)(C)C
- pIC50 [1]: 6.09
- pIC50 [2]: 7.70
- pIC50 [3]: 6.09

Compound: CC(=O)N[C@@H](CSc1ccc2ccccc2n1)C(=O)N[C@@H](Cc1ccccc1)[C@H](O)Cc1ccccc1C(=O)NC(C)(C)C
- pIC50 [2]: 7.83

Compound: CC(=O)N[C@@H](CS(=O)(=O)c1ccc2ccccc2c1)C(=O)N[C@@H](Cc1ccccc1)[C@H](O)Cc1ccccc1C(=O)NC(C)(C)C
- pIC50 [1]: 7.51
- pIC50 [2]: 9.49
- Cmax [4]: < 100 ng/mL
- pIC50 [3]: 7.96

Compound: CC(C)(C)NC(=O)c1ccccc1C[C@@H](O)[C@H](Cc1ccccc1)NC(=O)[C@H](CSc1ccc(C(F)(F)F)cc1)NS(C)(=O)=O
- pIC50 [1]: 5.23
- pIC50 [2]: 6.77
- pIC50 [3]: 5.53

Compound: CC(C)(C)NC(=O)c1ccccc1C[C@@H](O)[C@H](Cc1ccccc1)NC(=O)[C@H](CS(=O)(=O)c1ccc(F)cc1)NS(C)(=O)=O
- pIC50 [1]: 6.36
- pIC50 [2]: 9.11
- Cmax [4]: < 300 ng/mL
- pIC50 [3]: 7.23
- pIC50 [5]: 7.49

Compound: Cn1nnnc1[S+]([O-])C[C@H](NS(C)(=O)=O)C(=O)N[C@@H](Cc1ccccc1)[C@H](O)Cc1ccccc1C(=O)NC(C)(C)C (stereo partly drawn)
- pIC50 [2]: 8.68
- Cmax [4]: 490 ng/mL
- pIC50 [5]: 5.30

Compound: CC(C)(C)NC(=O)c1ccccc1C[C@@H](O)[C@H](Cc1ccccc1)NC(=O)[C@H](CSc1cccc2ccccc12)NS(C)(=O)=O
- pIC50 [1]: 6.12
- pIC50 [2]: 8.92
- pIC50 [3]: 6.57
- pIC50 [5]: 6.49

Compound: CC(C)(C)NC(=O)c1ccccc1C[C@@H](O)[C@H](Cc1ccccc1)NC(=O)[C@H](C[S+]([O-])c1ccc(C(F)(F)F)cc1)NS(C)(=O)=O (stereo partly drawn)
- pIC50 [1]: 6.94
- pIC50 [2]: 8.64
- Cmax [4]: < 200 ng/mL
- pIC50 [3]: 7.28

Compound: CC(C)(C)NC(=O)c1ccccc1C[C@@H](O)[C@H](Cc1ccccc1)NC(=O)[C@H](CSCc1ccccc1)NS(C)(=O)=O
- pIC50 [1]: 6.03
- pIC50 [2]: 7.83
- pIC50 [3]: 5.78
